# EBI2 antag: EBI2 (human) antagonism; P32249; EBI2 beta-arrestin recruitment, luminescence, 7a,25-OHC stimulated; inhibition, % at 5 µM; 360,000 compounds, 0.81% hits; in the data active = inhibition above about 38%;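 also: enzyme fragment complementation signal reports receptor beta-arrestin coupling in cells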
# APJ ag: activates the human apelin receptor APJ | P35414 | AID 2520 | 330,000 compounds, 0.11% hits | activation, % at 20 µM | CHO-K1 APJ PathHunter beta-arrestin, luminescence; 0% DMSO wells, 100% apelin;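 active = activation more than six SD over the plate average, tested at 20 µM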
#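 assay system = CHO-K1 APJ beta-arrestin complementation cell line | input = cell density 1000 per well | dosing = compound 20 µM once, DMSO 1% | timing = compound 90 min 25 °C, reagent 1 h | measured by = luminescence from split beta-galactosidase complementation, Galacton Star/Emerald II substrate | read-out basis = APJ agonist activity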
# CXCR6 block: blocks human CXCR6 beta-arrestin recruitment | O00574 | 360,000 compounds, 0.36% hits | CHO-K1 PathHunter CXCR6 beta-arrestin, luminescence | inhibition, % at 20 µM; in the data active = inhibition above about 34%, passing the limit was not always enough;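 also: antagonist mode with CXCL16 agonist at 10 nM final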
# Target sequence (O00574 whole entry, looked up): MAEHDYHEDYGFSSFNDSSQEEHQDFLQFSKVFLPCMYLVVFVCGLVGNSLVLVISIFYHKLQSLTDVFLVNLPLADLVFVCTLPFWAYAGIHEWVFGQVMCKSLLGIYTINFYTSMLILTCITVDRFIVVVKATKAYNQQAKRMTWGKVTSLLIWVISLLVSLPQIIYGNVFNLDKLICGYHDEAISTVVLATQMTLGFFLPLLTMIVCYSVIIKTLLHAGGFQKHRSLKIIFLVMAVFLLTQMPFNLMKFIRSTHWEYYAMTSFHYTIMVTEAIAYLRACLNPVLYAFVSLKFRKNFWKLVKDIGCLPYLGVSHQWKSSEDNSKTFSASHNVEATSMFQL
# CCR6 antag: CCR6 (human) receptor antagonism. CHO-K1 CCR6 PathHunter beta-arrestin, luminescence, CCL20-stimulated. inhibition, % at 20 µM. 340,000 compounds, 0.49% hits;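 active = compounds whose inhibition of the agonist-driven luminescence signal at 20 µM reaches about 50%, limit read from the data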;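 also: cells stimulated with CCL20 at 14 nM final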
# APJ antag: blocks the human apelin receptor APJ; 330,000 compounds, 0.32% hits; inhibition, % at 20 µM; AID 2521; CHO-K1 APJ beta-arrestin complementation, luminescence;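 active = inhibition above about 40% at 20 µM, limit read from the data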;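 also: cells challenged with 10 nM apelin-13 agonist together with compound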
# APJ ag conf: confirmation of human APJ apelin receptor agonists; activation, % at 20 µM; shares compounds with APJ ag; AID 2764; CHO-K1 APJ PathHunter beta-arrestin, luminescence; 310 compounds, 10% hits;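 active = activation above 40%, taking the highest of four retests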
# A number is an active result; 0 = inactive; - = no result shown. Compounds with a hit are over-represented: about 1.5% of the library has one in this group of screens.
SMILES,EBI2 antag,APJ ag,CXCR6 block,CCR6 antag,APJ antag,APJ ag conf
CCOc1ccc2[nH]c(=O)c(CN(Cc3ccco3)C(CC)c3nnnn3Cc3ccccc3)cc2c1 (stereo not drawn),0,76,0,0,0,0
COC(=O)c1ccc(COc2ccc(/C=N/NC(N)=S)cc2)o1,0,0,0,0,0,-
Cn1c(NCc2c[nH]c3ccccc23)nc2ccccc21,0,22,0,0,0,0
CC(C)C[C@@H](CO)N(Cc1ccccc1)S(=O)(=O)N(Cc1ccccc1)[C@H](CO)CC(C)C,0,11,0,0,0,0
COC(=O)C1=C(CN2CCc3ccccc32)NC(=O)NC1c1cc(C)ccc1C (stereo not drawn),0,39,0,0,0,0
CCOc1ccc2[nH]c(=O)c(CN(Cc3ccco3)Cc3nnnn3Cc3ccccc3)cc2c1,0,0,0,0,0,-
CCOC(=O)c1nnn(-c2nonc2N)c1CN1CCCC1,0,0,0,0,0,-
CCC(=O)n1nc(-c2ccc(Cl)cc2)nc1SC,0,0,0,0,0,-
COc1ccc(-c2nc(-c3ccc(NC(=O)c4ccc(Br)o4)cc3)no2)cc1OC,0,47,0,0,0,0
CC(=O)Nc1ccccc1Nc1nc(NCCO)nc(N2CCCC2)n1,0,0,0,0,0,-
CC(=O)c1c(C)[nH]c(C(=O)OCc2cc(-c3ccco3)on2)c1C,0,13,0,0,0,0
COC(=O)CCCC1=CC2=CC(=O)C(C)(OC(=O)c3cccs3)C(=O)C2=CN1C1CCCCC1 (stereo not drawn),0,92,0,0,0,0
O=C(NCc1ccc(N2CCCC2=O)cc1)c1ccc(F)cc1,0,0,0,0,0,-
CC(C)CC(=O)Nc1nnc(S(=O)(=O)N(C)Cc2ccco2)s1,0,0,0,0,0,-
CCCCCCc1cc2cc(-c3nnc(-c4ccccc4O)o3)c(=O)oc2cc1O,0,25,0,0,0,52
COCCNC(=O)/C(C#N)=C/c1ccc(N2CCOCC2)o1,0,0,52,0,0,-
CC(=O)c1nn(-c2cccc(C)c2)cc1C(=O)c1cccc(Br)c1,0,0,0,0,0,-
N/C(Cc1ccc([N+](=O)[O-])cc1)=N\OC(=O)c1cccc(Br)c1,0,0,0,0,0,-
COc1ccccc1C/C(N)=N/OC(=O)c1cccc([N+](=O)[O-])c1,0,11,0,0,0,0
CC(=O)Nc1cc(-c2cccc(C(=O)NCCO)c2)cn2c(-c3cccc(C(F)(F)F)c3)cnc12,0,-,0,-,-,-
Nc1cccc2c1C(=O)N(C(=O)/C=C/c1cccc(Br)c1)C2=O,0,-,37.6,64.0,-,-
CCn1ccnc1CN(C)Cc1cn(-c2ccccc2)nc1-c1ccc(OC)cc1F,0,0,0,0,0,-
COc1cc(/C=N/NC(=O)C(Cc2c[nH]c3ccccc23)NC(=O)OCC(C)C)cc([N+](=O)[O-])c1O (stereo not drawn),0,0,0,0,44,-
CCOc1ccc(NC(=O)c2ccncc2)cc1,0,0,0,0,0,-
COCCN(CC(=O)NC1CCCCC1)C(=O)/C=C/C(=O)c1ccc(OC)cc1O,0,-,62,65,-,-
SMILES,EBI2 antag,APJ ag,CXCR6 block,CCR6 antag,APJ antag,APJ ag conf
O=C(N/N=C/c1cccc2nccnc12)c1ccccc1O,0,0,0,66,0,-
CCCCNc1c(-c2cccc(-c3ccc(OC)cc3)c2)nc2ccc(C)cn12,0,52,0,0,0,0
COc1cccc(/C=N/n2c(N)c(S(=O)(=O)c3cccs3)c3nc4ccccc4nc32)c1,0,0,0,0,0,-
CCN1/C(=C\C(=S)Nc2ccccc2)Sc2ccccc21,0,0,0,0,0,-
CCCCCCc1cc2cc(-c3nnc(-c4cc(OC)c(OC)c(OC)c4)o3)c(=O)oc2cc1O,-,16,-,0,0,54
CCOc1cc(/C=C2\CN(C)C/C(=C\c3ccc(O)c(OCC)c3)C2=O)ccc1O,0,0,0,57,0,-
CCCCN(C(=O)c1ccc(Cl)c(S(=O)(=O)N2CCOCC2)c1)c1c(N)n(CCC)c(=O)[nH]c1=O,0,0,0,0,0,-
CC(=O)c1c(C)[nH]c(C(=O)OCC(=O)Nc2cc(Cl)ccc2[N+](=O)[O-])c1C,0,17,0,0,0,0
NS(=O)(=O)c1ccc(Nc2ccc([N+](=O)[O-])c3nonc23)cc1,0,0,0,63,0,-
COc1ccc(-n2c(SCCC#N)nnc2-c2cc(Cl)ccc2OC)cc1Cl,0,0,0,0,0,-
Cc1ccc(NCCC(=O)c2ccc(Br)cc2)cc1,0,0,0,0,0,-
Cc1ccc(NC(=O)C/C(N)=N/OC(=O)c2ccccc2)cc1,0,11,0,0,0,0
C[C@@H](c1ccccc1)N1C[C@H](COCc2ccccc2)Oc2cc(N3CC[C@H](N(C)C)C3)ccc2S1(=O)=O,0,-,0,-,-,-
O=C(COc1ccccc1[N+](=O)[O-])Nc1ccc(N2CCN(C(=O)c3cccs3)CC2)cc1,0,16,0,0,0,0
COc1ccc(C(=O)CCNc2ccc(F)cc2)cc1,0,0,0,0,0,-
COc1ccc(C(=O)O/N=C(\N)Cc2ccc(Cl)cc2)cc1OC,0,12,0,0,0,0
Oc1ccc(/C=N/Nc2ccnc3cc(Cl)ccc23)cc1O,0,15,0,0,0,0
N#C/C(=C/c1ccc(N2CCCCC2)o1)c1cccc(F)c1,0,0,0,0,0,-
CCOc1ncccc1C(=O)Nc1cc(S(=O)(=O)N2CCCCC2)ccc1OC,0,25,0,0,0,0
CC(CC(=O)N1CCN(c2cccc(Cl)c2)CC1)S(=O)(=O)c1ccc2c(c1)NC(=O)CO2 (stereo not drawn),0,33,0,0,0,0
O=C(Oc1ccc(Oc2ccccc2)cc1)N1CCC(O)CC1,0,0,0,0,0,-
N#Cc1ccccc1Sc1ccccc1C(=O)Nc1ccc2ccccc2c1,0,0,0,0,0,-
C#CCOCCOCCOCCNc1nc(N2CCN(C(=O)CCCCCCCCCCNC(=O)[C@H]([C@@H](C)CC)n3cc(CCCCN=C(N)N)nn3)CC2)nc(N2CCN(C(=O)CCCCCCCCCCNC(=O)[C@H](CCCCN)n3cc(C)nn3)CC2)n1,-,83,-,0,40,0
C#CCOCCOCCOCCNc1nc(N2CCN(C(=O)CCCCCCCCCCNC(=O)[C@H]([C@@H](C)CC)n3cc(CCCCCN)nn3)CC2)nc(N2CCN(C(=O)CCCCCCCCCCNC(=O)[C@H]([C@@H](C)CC)n3cc(CCCCN=C(N)N)nn3)CC2)n1,0,51,0,-,0,0
O=S(=O)(NCCOc1ccccc1Cl)c1ccc2oc3ccccc3c2c1,0,0,0,0,0,-
CC(C)(C)OC(=O)NCCCCCc1cn([C@@H](CO)C(=O)NCCCCCCCCCCC(=O)N2CCN(C(=O)OC(C)(C)C)CC2)nn1,0,45,0,0,0,52
Cn1nnc(NC(=S)NC(=O)Cc2ccccc2)n1,0,0,0,0,0,-
